Source: ChEMBL document CHEMBL2016553, “Design and synthesis of 3-(4,5,6,7-tetrahydro-3H-imidazo[4,5-c]pyridin-2-yl)-1H-quinolin-2-ones as VEGFR-2 kinase inhibitors” (Bioorg Med Chem Lett, 2012)

What was measured:
[1] = molecular target: T1, Vascular endothelial growth factor receptor 2 (Homo sapiens, UniProt P35968); experiment: Inhibition of VEGFR-2 kinase
How it was run: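 HTRF KinEASE assay with recombinant VEGFR-2 kinase domain. Enzyme, ATP and substrate levels were optimised per kit. TR-FRET signal read after detection reagents. IC50 from dose–response curves.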

[2] = molecular target: T1, Vascular endothelial growth factor receptor 2; experiment: Inhibition of recombinant VEGFR-2 kinase domain by homogeneous time-resolved fluorescence assay
CYP2C19 = CYP2C19 (Homo sapiens, UniProt P33261); experiment: Inhibition of recombinant human CYP2C19 assessed as remaining activity at 10 uM after 20 mins by fluorescence assay; type: ADME; conditions: read-out: Activity
Sequence of CYP2C19 (P33261 whole entry): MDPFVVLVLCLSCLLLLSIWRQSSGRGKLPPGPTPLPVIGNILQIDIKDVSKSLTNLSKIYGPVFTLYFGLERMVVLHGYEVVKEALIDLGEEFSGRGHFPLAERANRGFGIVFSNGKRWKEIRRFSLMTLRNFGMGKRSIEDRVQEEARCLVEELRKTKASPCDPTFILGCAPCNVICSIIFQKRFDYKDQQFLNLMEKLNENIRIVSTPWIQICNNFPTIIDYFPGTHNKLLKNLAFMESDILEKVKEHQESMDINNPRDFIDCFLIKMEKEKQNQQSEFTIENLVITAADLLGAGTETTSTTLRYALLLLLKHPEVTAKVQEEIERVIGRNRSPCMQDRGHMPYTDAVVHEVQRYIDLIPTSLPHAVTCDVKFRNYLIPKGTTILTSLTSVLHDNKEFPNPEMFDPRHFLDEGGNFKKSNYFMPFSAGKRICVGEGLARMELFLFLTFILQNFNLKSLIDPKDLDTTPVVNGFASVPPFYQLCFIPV

CYP2C9 = CYP2C9 (Homo sapiens, UniProt P11712); experiment: Inhibition of recombinant human CYP2C9 assessed as remaining activity at 10 uM after 20 mins by fluorescence assay; type: ADME; conditions: read-out: Activity
Sequence of CYP2C9 (P11712 whole entry): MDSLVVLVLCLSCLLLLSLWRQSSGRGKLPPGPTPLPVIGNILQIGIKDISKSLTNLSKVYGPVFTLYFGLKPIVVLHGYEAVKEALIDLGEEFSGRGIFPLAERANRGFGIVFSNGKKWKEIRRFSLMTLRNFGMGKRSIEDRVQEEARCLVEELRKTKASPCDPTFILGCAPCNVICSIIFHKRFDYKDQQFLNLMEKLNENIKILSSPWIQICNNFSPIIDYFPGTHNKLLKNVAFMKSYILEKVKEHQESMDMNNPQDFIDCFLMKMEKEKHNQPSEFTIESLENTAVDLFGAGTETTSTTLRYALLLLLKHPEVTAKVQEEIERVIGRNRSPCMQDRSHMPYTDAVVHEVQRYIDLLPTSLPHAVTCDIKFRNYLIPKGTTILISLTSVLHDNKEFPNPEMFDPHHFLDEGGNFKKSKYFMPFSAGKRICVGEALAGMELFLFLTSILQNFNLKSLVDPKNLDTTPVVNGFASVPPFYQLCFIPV

CYP3A4 = CYP3A4 (Homo sapiens, UniProt P08684); experiment: Inhibition of recombinant human CYP3A4 assessed as remaining activity at 10 uM after 20 mins by fluorescence assay; type: ADME; conditions: read-out: Activity
Sequence of CYP3A4 (P08684 whole entry): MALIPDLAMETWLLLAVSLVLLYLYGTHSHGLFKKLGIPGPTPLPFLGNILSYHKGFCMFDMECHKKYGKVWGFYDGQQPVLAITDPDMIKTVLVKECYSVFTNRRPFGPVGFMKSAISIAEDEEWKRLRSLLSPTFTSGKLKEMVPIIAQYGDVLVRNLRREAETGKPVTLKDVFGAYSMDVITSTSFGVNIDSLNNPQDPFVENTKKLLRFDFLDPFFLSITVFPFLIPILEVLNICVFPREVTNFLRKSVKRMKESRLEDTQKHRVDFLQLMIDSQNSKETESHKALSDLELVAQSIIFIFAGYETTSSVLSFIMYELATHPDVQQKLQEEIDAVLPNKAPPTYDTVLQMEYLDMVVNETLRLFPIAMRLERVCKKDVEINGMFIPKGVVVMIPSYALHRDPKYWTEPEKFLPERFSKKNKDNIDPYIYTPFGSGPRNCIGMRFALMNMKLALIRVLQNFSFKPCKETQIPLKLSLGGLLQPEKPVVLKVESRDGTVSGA

[3] = Metabolic stability in human liver microsomes assessed as compound remaining at 10 uM after 30 mins by LC/MS/MS method; type: ADME, Microsome; conditions: read-out: Stability
CYP1A2 = molecular target: T2, CYP1A2 (Homo sapiens, UniProt P05177); experiment: Inhibition of recombinant human CYP1A2 assessed as remaining activity at 10 uM after 20 mins by fluorescence assay; type: ADME; conditions: read-out: Activity
T2 sequence (P05177 whole entry): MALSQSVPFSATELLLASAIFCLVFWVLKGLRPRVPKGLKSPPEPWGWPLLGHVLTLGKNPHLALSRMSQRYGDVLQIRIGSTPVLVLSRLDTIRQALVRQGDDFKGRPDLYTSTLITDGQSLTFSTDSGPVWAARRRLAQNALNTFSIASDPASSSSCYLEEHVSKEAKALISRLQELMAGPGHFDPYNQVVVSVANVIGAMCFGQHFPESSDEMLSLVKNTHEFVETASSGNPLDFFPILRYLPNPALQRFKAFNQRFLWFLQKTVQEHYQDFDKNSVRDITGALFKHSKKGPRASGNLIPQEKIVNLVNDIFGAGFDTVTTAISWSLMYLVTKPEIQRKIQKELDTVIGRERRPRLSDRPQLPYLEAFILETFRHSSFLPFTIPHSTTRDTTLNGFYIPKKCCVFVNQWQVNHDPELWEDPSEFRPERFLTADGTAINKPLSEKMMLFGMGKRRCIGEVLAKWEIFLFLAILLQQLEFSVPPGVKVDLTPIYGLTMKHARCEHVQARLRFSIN

CYP2D6 = CYP2D6 (Homo sapiens, UniProt P10635); experiment: Inhibition of recombinant human CYP2D6 assessed as remaining activity at 10 uM after 20 mins by fluorescence assay; type: ADME; conditions: read-out: Activity
Sequence of CYP2D6 (P10635 whole entry): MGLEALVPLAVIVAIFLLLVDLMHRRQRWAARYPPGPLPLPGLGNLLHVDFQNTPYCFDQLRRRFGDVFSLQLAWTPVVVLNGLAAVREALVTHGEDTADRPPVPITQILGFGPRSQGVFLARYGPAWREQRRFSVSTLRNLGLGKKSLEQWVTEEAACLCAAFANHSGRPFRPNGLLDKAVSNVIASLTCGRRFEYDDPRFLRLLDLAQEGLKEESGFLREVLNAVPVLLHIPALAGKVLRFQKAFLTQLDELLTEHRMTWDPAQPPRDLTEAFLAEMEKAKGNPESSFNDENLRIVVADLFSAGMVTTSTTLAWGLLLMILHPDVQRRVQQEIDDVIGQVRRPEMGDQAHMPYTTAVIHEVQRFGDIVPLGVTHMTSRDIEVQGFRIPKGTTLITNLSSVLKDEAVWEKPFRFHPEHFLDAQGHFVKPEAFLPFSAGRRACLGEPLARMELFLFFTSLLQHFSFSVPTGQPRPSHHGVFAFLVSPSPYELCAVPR

HUVEC [4] = experiment: Antiproliferative activity against Vegf-stimulated HUVEC at 1 uM after 24 hrs by WST-1 assay relative to control; type: functional, Homo sapiens
How it was run: (§1)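 Pooled HUVECs grown in 1:1 EBM-2 with EGM-2 supplements, used at passage eight or lower. Seeded at 10,000 cells/well on collagen type I-coated plates. After 24 h, treated 24 h with rhVEGF (20 ng/mL) plus compound. Proliferation read by Premix WST-1 assay.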

HUVEC [5] = experiment: Antiproliferative activity against Vegf-stimulated HUVEC at 10 uM after 24 hrs by WST-1 assay relative to control; type: functional, Homo sapiens; how it was run: as §1
HUVEC [6] = experiment: Antiangiogenic activity in HUVEC assessed as tube formation at 10 uM after 16 to 18 hrs by microscopy relative to control; type: functional, Homo sapiens
How it was run: (§2)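 Pooled HUVECs seeded at 40,000/well on wells coated with a 1:1 mix of Matrigel (10 mg/mL) and EBM-2/EGM-2 medium, coating set 1 h at 37 °C. Cells incubated 16–18 h, then fixed. Tube formation imaged by camera and quantified by image analysis.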

HUVEC [7] = experiment: Antiproliferative activity against Vegf-stimulated HUVEC at 0.1 uM after 24 hrs by WST-1 assay relative to control; type: functional, Homo sapiens; how it was run: as §1
HUVEC [8] = experiment: Antiangiogenic activity in HUVEC assessed as tube formation at 1 uM after 16 to 18 hrs by microscopy relative to control; type: functional, Homo sapiens; how it was run: as §2
[9] = Metabolic stability in human liver microsomes assessed as compound remaining at 2 uM after 30 mins by LC/MS/MS method; type: ADME, Microsome; conditions: read-out: Stability
How it was run: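 Human liver microsomes (0.5 mg/ml) in 100 mM potassium phosphate pH 7.4, test compound final 2 µM. Pre-incubated 5 min at 37 °C, then started with NADPH regenerating solution. Stopped at a single 30 min point with 3 volumes ice-cold acetonitrile containing imipramine (80 ng/ml) as internal standard. Samples vortexed, centrifuged and analysed by LC/MS/MS.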

T1 sequence (P35968 whole entry, the tested form may be a part): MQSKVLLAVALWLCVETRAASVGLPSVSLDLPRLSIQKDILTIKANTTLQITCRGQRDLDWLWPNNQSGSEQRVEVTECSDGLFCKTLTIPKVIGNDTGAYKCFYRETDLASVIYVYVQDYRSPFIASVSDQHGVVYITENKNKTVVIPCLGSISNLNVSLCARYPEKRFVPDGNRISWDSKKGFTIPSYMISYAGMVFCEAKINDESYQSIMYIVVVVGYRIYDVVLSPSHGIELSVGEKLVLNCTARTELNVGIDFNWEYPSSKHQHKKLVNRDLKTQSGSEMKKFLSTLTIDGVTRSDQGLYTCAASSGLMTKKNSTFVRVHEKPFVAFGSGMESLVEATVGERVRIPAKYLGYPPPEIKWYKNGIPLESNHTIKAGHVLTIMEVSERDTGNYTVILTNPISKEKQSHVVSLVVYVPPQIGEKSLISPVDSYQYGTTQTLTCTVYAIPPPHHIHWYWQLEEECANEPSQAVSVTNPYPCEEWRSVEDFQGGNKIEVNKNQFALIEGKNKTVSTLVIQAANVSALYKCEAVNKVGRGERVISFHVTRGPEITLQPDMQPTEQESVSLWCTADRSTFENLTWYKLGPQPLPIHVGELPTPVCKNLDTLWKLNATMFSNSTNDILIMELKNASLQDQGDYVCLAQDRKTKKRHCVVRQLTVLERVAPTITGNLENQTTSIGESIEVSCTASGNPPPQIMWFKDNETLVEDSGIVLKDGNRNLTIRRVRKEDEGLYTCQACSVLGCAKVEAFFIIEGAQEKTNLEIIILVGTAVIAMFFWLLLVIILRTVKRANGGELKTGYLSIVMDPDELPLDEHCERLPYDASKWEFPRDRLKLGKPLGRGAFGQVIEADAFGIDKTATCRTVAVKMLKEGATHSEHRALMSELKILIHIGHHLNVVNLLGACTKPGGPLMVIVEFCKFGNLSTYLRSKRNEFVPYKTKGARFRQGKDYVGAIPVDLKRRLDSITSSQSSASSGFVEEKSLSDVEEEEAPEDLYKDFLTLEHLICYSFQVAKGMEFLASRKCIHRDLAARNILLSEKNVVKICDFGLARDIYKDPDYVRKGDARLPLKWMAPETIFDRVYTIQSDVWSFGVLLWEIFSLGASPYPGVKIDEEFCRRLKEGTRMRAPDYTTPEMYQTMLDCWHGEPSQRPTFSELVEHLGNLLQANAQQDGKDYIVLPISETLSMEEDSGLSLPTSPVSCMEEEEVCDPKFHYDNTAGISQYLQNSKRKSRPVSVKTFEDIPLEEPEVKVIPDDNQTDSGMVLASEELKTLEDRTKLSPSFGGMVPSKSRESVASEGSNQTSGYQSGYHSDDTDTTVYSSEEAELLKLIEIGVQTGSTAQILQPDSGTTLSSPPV

CN1CCc2nc(-c3cc4ccccc4[nH]c3=O)[nH]c2C1
IC50 [1]: 1 µM | IC50 [2]: 1 µM

O=c1[nH]c2ccccc2cc1-c1nc2c([nH]1)CN(Cc1ccccc1)CC2
IC50 [2]: 6 µM

O=C(OCc1ccccc1)N1CCc2nc(-c3cc4ccccc4[nH]c3=O)[nH]c2C1
IC50 [2]: 0.6 µM

O=c1[nH]c2ccccc2cc1-c1nc2c([nH]1)CN(C1CCNCC1)CC2
IC50 [2]: 5 µM

O=C(c1cccnc1)N1CCc2nc(-c3cc4ccccc4[nH]c3=O)[nH]c2C1
IC50 [2]: 0.2 µM

O=C(c1cccnc1)N1CCc2nc(-c3cc4c(F)cccc4[nH]c3=O)[nH]c2C1
IC50 [2]: 0.6 µM

O=C(c1cccnc1)N1CCc2nc(-c3cc4cc(F)ccc4[nH]c3=O)[nH]c2C1
activity at 20 min, 10 µM (CYP2C19): 92% | activity at 20 min, 10 µM (CYP2C9): 99% | activity at 20 min, 10 µM (CYP3A4): 83% | remaining at 0.5 h, 10 µM [3]: 96% | IC50 [2]: 0.001 µM | activity at 20 min, 10 µM (CYP1A2): 86% | activity at 20 min, 10 µM (CYP2D6): 67%

O=C(c1ccncc1)N1CCc2nc(-c3cc4ccccc4[nH]c3=O)[nH]c2C1
IC50 [2]: 0.2 µM

O=C(c1ccncc1)N1CCc2nc(-c3cc4c(F)cccc4[nH]c3=O)[nH]c2C1
IC50 [2]: 0.8 µM

O=C(c1ccncc1)N1CCc2nc(-c3cc4cc(F)ccc4[nH]c3=O)[nH]c2C1
activity at 20 min, 10 µM (CYP2C19): 77% | Activity (HUVEC [4]): 72% | Activity (HUVEC [5]): 71% | activity at 20 min, 10 µM (CYP2C9): 53% | activity at 20 min, 10 µM (CYP3A4): 89% | remaining at 0.5 h, 10 µM [3]: 99% | Activity (HUVEC [6]): 62% | Activity (HUVEC [7]): 120% | IC50 [2]: 0.0003 µM | Activity (HUVEC [8]): 93% | activity at 20 min, 10 µM (CYP1A2): 96% | activity at 20 min, 10 µM (CYP2D6): 90%

O=C(c1ccc(CN2CCCCC2)cc1)N1CCc2nc(-c3cc4ccccc4[nH]c3=O)[nH]c2C1
IC50 [2]: 0.0013 µM

O=C(c1ccc(CN2CCCCC2)cc1)N1CCc2nc(-c3cc4cc(F)ccc4[nH]c3=O)[nH]c2C1
activity at 20 min, 10 µM (CYP2C19): 100% | Activity (HUVEC [4]): 82% | Activity (HUVEC [5]): 79% | remaining at 0.5 h, 2 µM [9]: 92% | activity at 20 min, 10 µM (CYP2C9): 94% | activity at 20 min, 10 µM (CYP3A4): 16% | Activity (HUVEC [6]): 99% | Activity (HUVEC [7]): 92.3% | IC50 [2]: 0.0049 µM | Activity (HUVEC [8]): 102% | activity at 20 min, 10 µM (CYP1A2): 89% | activity at 20 min, 10 µM (CYP2D6): 100%

CCN(CC)CC(=O)N1CCc2nc(-c3cc4ccccc4[nH]c3=O)[nH]c2C1
IC50 [2]: 0.3 µM

O=C(CN1CCOCC1)N1CCc2nc(-c3cc4ccccc4[nH]c3=O)[nH]c2C1
IC50 [2]: 0.3 µM

O=C(CN1CCOCC1)N1CCc2nc(-c3cc4c(F)cccc4[nH]c3=O)[nH]c2C1
IC50 [2]: 1.1 µM

O=C(CN1CCOCC1)N1CCc2nc(-c3cc4cc(F)ccc4[nH]c3=O)[nH]c2C1
IC50 [2]: 0.0043 µM

O=C(CN1CCOCC1)N1CCc2nc(-c3cc4cc(Cl)ccc4[nH]c3=O)[nH]c2C1
IC50 [2]: 0.035 µM

COc1ccc2[nH]c(=O)c(-c3nc4c([nH]3)CN(C(=O)CN3CCOCC3)CC4)cc2c1
IC50 [2]: 0.76 µM

CN1CCN(CC(=O)N2CCc3nc(-c4cc5ccccc5[nH]c4=O)[nH]c3C2)CC1
IC50 [2]: 0.3 µM

CN1CCN(CC(=O)N2CCc3nc(-c4cc5c(F)cccc5[nH]c4=O)[nH]c3C2)CC1
IC50 [2]: 1.05 µM

CN1CCN(CC(=O)N2CCc3nc(-c4cc5cc(F)ccc5[nH]c4=O)[nH]c3C2)CC1
IC50 [2]: 0.013 µM

CN1CCN(CC(=O)N2CCc3nc(-c4cc5cc(Cl)ccc5[nH]c4=O)[nH]c3C2)CC1
IC50 [2]: 0.019 µM

COc1ccc2[nH]c(=O)c(-c3nc4c([nH]3)CN(C(=O)CN3CCN(C)CC3)CC4)cc2c1
IC50 [2]: 1.1 µM

O=C(CN1CCCCC1)N1CCc2nc(-c3cc4ccccc4[nH]c3=O)[nH]c2C1
IC50 [2]: 0.016 µM

O=C(CN1CCCCC1)N1CCc2nc(-c3cc4c(F)cccc4[nH]c3=O)[nH]c2C1
IC50 [2]: 0.74 µM

O=C(CN1CCCCC1)N1CCc2nc(-c3cc4cc(F)ccc4[nH]c3=O)[nH]c2C1
IC50 [2]: 0.008 µM

O=C(CN1CCCCC1)N1CCc2nc(-c3cc4cc(Cl)ccc4[nH]c3=O)[nH]c2C1
IC50 [2]: 0.022 µM

COc1ccc2[nH]c(=O)c(-c3nc4c([nH]3)CN(C(=O)CN3CCCCC3)CC4)cc2c1
IC50 [2]: 0.28 µM

O=C(CN1CCCC1)N1CCc2nc(-c3cc4ccccc4[nH]c3=O)[nH]c2C1
IC50 [2]: 0.4 µM

O=C(Cc1ccccn1)N1CCc2nc(-c3cc4ccccc4[nH]c3=O)[nH]c2C1
IC50 [2]: 0.0013 µM

O=C(Cc1ccccn1)N1CCc2nc(-c3cc4cc(F)ccc4[nH]c3=O)[nH]c2C1
IC50 [2]: 0.0007 µM

O=C(Cc1ccncc1)N1CCc2nc(-c3cc4ccccc4[nH]c3=O)[nH]c2C1
IC50 [2]: 0.0067 µM

O=C(Cc1ccncc1)N1CCc2nc(-c3cc4cc(F)ccc4[nH]c3=O)[nH]c2C1
activity at 20 min, 10 µM (CYP2C19): 35% | activity at 20 min, 10 µM (CYP2C9): 28% | activity at 20 min, 10 µM (CYP3A4): 33% | remaining at 0.5 h, 10 µM [3]: 93% | IC50 [2]: 0.0086 µM | activity at 20 min, 10 µM (CYP1A2): 58% | activity at 20 min, 10 µM (CYP2D6): 21%

O=C(Cc1ccncc1)N1CCc2nc(-c3cc4cc(Cl)ccc4[nH]c3=O)[nH]c2C1
IC50 [2]: 0.0005 µM

Cc1cccc(NC(=O)N2CCc3nc(-c4cc5ccccc5[nH]c4=O)[nH]c3C2)c1
IC50 [2]: 0.0021 µM

COc1ccc(NC(=O)N2CCc3nc(-c4cc5ccccc5[nH]c4=O)[nH]c3C2)cc1
IC50 [2]: 0.046 µM
